Compound activity as filed in PubChem BioAssay.
OX1R antag-1: OX1R (HCRTR1) antagonists, primary screen, fluorescence, CHO/OX1R cells, Fluo-8 calcium, orexin A | inhibition, % at 5 µM | actives 0.43% (n = 330,000) | AID 434989, 2010 | Fluo-8 calcium fluorescence | Orexin/Hypocretin receptor type 1 (Homo sapiens), O43613;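 active means inhibition above its plate's threshold, mean inhibition of all tested compounds on the plate plus 3 SD, cut at about 37% in these data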;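 further: 0% = orexin A challenge wells and 100% = SB-334867-A antagonist wells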
GPR7 antagonist: GPR7 receptor antagonists, primary screen, cell-based, fluorescence, single concentration | Neuropeptides B/W receptor type 1 (Homo sapiens), P48145 | GPR7-expressing cells, fluorescence antagonist assay | inhibition, % at 4.4 µM | actives 1.1% (n = 290,000) | AID 1861, 2009; in the data active means inhibition above about 16%, passing the limit was not always enough;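 further: cells stimulated with the agonist NPW; 0% = agonist with vehicle and 100% = vehicle without agonist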
Target sequence (P48145 whole entry, looked up): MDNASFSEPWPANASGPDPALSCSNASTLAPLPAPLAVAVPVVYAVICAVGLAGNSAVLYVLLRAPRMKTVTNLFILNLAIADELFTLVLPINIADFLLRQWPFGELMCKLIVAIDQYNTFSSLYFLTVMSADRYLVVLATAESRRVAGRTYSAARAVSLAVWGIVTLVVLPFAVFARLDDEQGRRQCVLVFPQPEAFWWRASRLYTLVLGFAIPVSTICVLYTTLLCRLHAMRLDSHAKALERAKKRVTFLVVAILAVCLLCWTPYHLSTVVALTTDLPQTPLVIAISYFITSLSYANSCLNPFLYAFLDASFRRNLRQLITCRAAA
OX1R antag-2: antagonists of human orexin 1 receptor (OX1R); inhibition, % at 6.6 µM; Orexin/Hypocretin receptor type 1 (Homo sapiens), O43613; actives 1.8% (n = 330,000); OX1R-expressing cells, FRET antagonist read-out; in the data active means inhibition mostly above about 38%, no sharp cut-off; inactive means mostly below about 40%;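 further: 0% = agonist challenge alone and 100% = reference antagonist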
GalR3 antag: GalR3 antagonists in HEK293 cells, primary screen, cell-based, fluorescence readout; HEK293 GalR3-CNG cAMP membrane potential fluorescence; galR3 body fused to GalR1 C-terminus; actives 0.44% (n = 360,000); inhibition, % at 3 µM; Galanin receptor type 3 (Homo sapiens), O60755;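 active means inhibition above the screen-wide average plus 3 SD, cut at about 13% in these data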;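 further: forskolin and galanin both at EC90 stimulate the cells; cAMP rise reported by CNG channel membrane potential dye signal; 0% = forskolin plus galanin with DMSO and 100% = forskolin alone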
Target sequence (O60755 1-299 limits assumed): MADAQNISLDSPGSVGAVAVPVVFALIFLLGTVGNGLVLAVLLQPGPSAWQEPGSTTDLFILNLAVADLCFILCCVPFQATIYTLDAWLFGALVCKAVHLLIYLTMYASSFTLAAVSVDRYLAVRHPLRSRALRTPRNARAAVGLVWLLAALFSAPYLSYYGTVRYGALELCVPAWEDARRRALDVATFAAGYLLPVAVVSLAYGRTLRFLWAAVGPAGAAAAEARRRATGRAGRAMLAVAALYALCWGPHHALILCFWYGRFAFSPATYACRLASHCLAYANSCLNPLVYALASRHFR
CHO parental Ca: ATP-evoked calcium signal inhibitors, parental CHO, primary screen, counter-screen for OX1R antagonist project, cell-based, fluorescence, Fluo-8 calcium dye; actives 0.63% (n = 330,000); inhibition, % at 5.6 µM; AID 463079, 2010; parental CHO-K1, ATP-induced calcium, Fluo-8 fluorescence;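 active means inhibition above that plate's mean sample inhibition plus 3 SD, cut at about 26% in these data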;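 further: 0% = ATP-challenged DMSO wells and 100% = DMSO wells without ATP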
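Assay system: untransfected parental CHO cell line. Also added: ATP agonist challenge. Dosing: one dose, 5.6 µM nominal. Measured by: Fluo-8 fluorescence. Read-out: % inhibition. Benchmarks: ATP wells versus no-ATP DMSO wells. Repeats: no replicates.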
OX1R HTRF confirm: OX1R (HCRTR1) antagonists, confirmation, cell-based, HTRF; shares compounds with OX1R antag-2; OX1R-expressing cells, HTRF antagonist assay; inhibition, % at 6.6 µM; actives 49% (n = 1,800); AID 492964, 2010; in the data active means inhibition above about 55%;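 further: CHO cells expressing OX1R stimulated with orexin A at about EC80; 0% = agonist challenge alone and 100% = reference antagonist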
CHO-K1 HTRF cnt: signal inhibition in parental CHO-K1 cells, counter-screen for OX1R antagonist project, cell-based, HTRF; HTRF counterscreen; shares compounds with OX1R antag-2; inhibition, % at 6.6 µM; actives 48% (n = 1,800); AID 493232, 2011; in the data active means inhibition above about 17%;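 further: 0% = agonist challenge with vehicle and 100% = vehicle alone without agonist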
Numbers without * were called inactive; . = not tested or not shown. Hits are enriched below; roughly 3.1% of the tested compounds scored in any of these assays.

SMILES | OX1R antag-1 | GPR7 antagonist | OX1R antag-2 | GalR3 antag | CHO parental Ca | OX1R HTRF confirm | CHO-K1 HTRF cnt
CCOC(=O)c1cc2c(=O)n3ccccc3nc2n(CCOC)c1=NC(=O)c1ccncc1 | -17 | 1 | 80* | -3 | -12 | 58* | 52*
N/C(=N\OC(=O)Nc1ccccc1)c1ncc([N+](=O)[O-])s1 | -14 | -9 | 127* | -1 | 1 | 51 | 79*
COc1ccc(C2=NOC(CNC(N)=S)C2)cc1 (centres undefined) | -13 | -4 | 30 | -7 | -4 | . | .
Cc1csc(=O)n1CC(=O)OCC(=O)NNC(=O)c1ccccc1 | 0 | -4 | 8 | 3 | 7 | . | .
Nn1c(SCc2nc3ccccc3[nH]2)nnc1-c1cccnc1 | -8 | -1 | 3 | 2 | 2 | . | .
Cc1ccc(-c2csc(NCCn3c(-c4ccncc4)nc4cc(C(F)(F)F)ccc43)n2)cc1 | -14 | . | 4 | -4 | -18 | . | .
CCCn1c2c(c(=N)c3c1CCC3)CCC2 | -14 | -7 | 7 | -1 | -4 | . | .
O=c1[nH]c2cc([N+](=O)[O-])c(NCCO)c([N+](=O)[O-])c2[nH]1 | -19 | -13 | 124* | 2 | -7 | 89* | 96*
CN1CCN(C(=S)NC(=O)c2ccc(Br)cc2)CC1 | -9 | -15 | -1 | -6 | -2 | . | .
Cc1cccc(-c2noc(CN(C(=O)/C=C/c3ccccc3Cl)C(C)C)n2)c1 | -13 | 2 | 15 | -9 | -4 | . | .
CC/C(C)=N\N=C\c1c(O)n(CC)c2cc(C3=NNC(=O)CC3)ccc12 | -7 | -17 | 88* | . | -13 | 21 | 14
Cc1ccc2c(c1)C(c1ccccc1)N(C(=O)c1cccc([N+](=O)[O-])c1)CC(=O)N2 (centres undefined) | -14 | 6 | 3 | -3 | -11 | . | .
O=[N+]([O-])c1ccc(C[n+]2cccc3ccc4cccnc4c32)cc1 | 0 | -9 | 137* | -3 | -13 | 45 | 56*
O=C(CC1Nc2ccccc2NC1=O)NCC1COc2ccccc2O1 (centres undefined) | 23 | 10 | 79* | . | -16 | 65* | -1
CN1C(=O)C2(N=c3ccccc3=N2)c2ccccc21 | 3 | -2 | 79* | . | -10 | 86* | -3
O=C(NCCCN1CCOCC1)c1cc2cc(Br)ccc2oc1=O | -18 | 3 | 124* | 3 | -20 | 42 | 41*
CCOC(=O)N1CCN(C2=C(NS(=O)(=O)c3ccc(NC(C)=O)cc3)C(=O)c3ccccc3C2=O)CC1 | -5 | -10 | 83* | -4 | -11 | 59* | 83*
O=C(O)c1ccc(NS(=O)(=O)c2cccc(C(=O)Nc3ccccc3[N+](=O)[O-])c2)cc1 | . | -1 | . | -4 | . | . | .
O=C(NCCCN1CCOCC1)c1sc2cc([N+](=O)[O-])ccc2c1Cl | -11 | -2 | 93* | . | -9 | 39 | 56*
COc1ccc(-n2nc([N+](=O)[O-])c(=NCCCN3CCCC3=O)n2O)cc1 | 0 | -13 | 154* | -5 | -5 | 51 | 88*
CC(=O)Nc1c([N+](=O)[O-])cc2[nH]c(=O)[nH]c2c1[N+](=O)[O-] | -12 | -1 | 185* | -1 | -3 | 50 | 71*
Cc1ccc2c(Cn3cc(C(F)(F)F)cc(Cl)c3=O)cc(=O)oc2c1 | -4 | -7 | 9 | -2 | -7 | . | .
C=C(C)COc1ccc(-c2[nH]ncc2-c2ccccc2)c(O)c1 | 13 | -16 | 1 | -1 | -3 | . | .
Cn1cc(Br)c(C(=O)Nc2sc3c(c2C(N)=O)CCC3)n1 | -8 | -2 | 79* | 1 | -30 | 37 | -3
CCN1CCN(CCC2Oc3cc([N+](=O)[O-])ccc3NC2=O)CC1 (centres undefined) | -10 | 3 | 78* | -3 | 2 | 44 | 25*
SMILES | OX1R antag-1 | GPR7 antagonist | OX1R antag-2 | GalR3 antag | CHO parental Ca | OX1R HTRF confirm | CHO-K1 HTRF cnt
COC(=O)c1cc2c([nH]c3ccccc32)c(C)n1 | . | 3 | . | . | . | . | .
CC(=O)c1cccc([N+](=O)[O-])c1 | -10 | . | 5 | -2 | -9 | . | .
COc1cccc(-c2nn(C)c3sc(C(=O)NCc4ccc5c(c4)OCO5)cc23)c1 | -24 | -2 | 23 | 1 | -8 | . | .
COC(=O)C(Cc1ccccc1)NCC(=O)Nc1cccc(Cl)c1C (centres undefined) | -19 | 5 | 13 | -10 | -12 | . | .
O=C(CSc1ncnc2nc[nH]c12)c1ccc2ccccc2c1 | 23 | -8 | 84* | -1 | -2 | 34 | -1
C/C(=N\NC(=O)c1ccccc1O)c1ccc(NC(=O)c2ccccc2)cc1 | . | -9 | . | -1 | . | . | .
Cc1c(NC(=O)CN2C(=O)C3C4C=CC(C4)C3C2=O)c(=O)n(-c2ccccc2)n1C (centres undefined) | 2 | -12 | 7 | -4 | -9 | . | .
CCOc1ccc(CCNC(=O)CN2C(=O)NC3(CCCC3)C2=O)cc1OCC | -42 | -3 | 15 | -2 | -12 | . | .
COc1ccc(NC(=O)NCC(C)CSc2ccc(C)cc2)c(OC)c1 (centres undefined) | -28 | -19 | 4 | -12 | -37 | . | .
Brc1cc2c(cc1/C=N/Nc1nc3ccccc3s1)OCO2 | -7 | -10 | 2 | -5 | -11 | . | .
COc1ccc2oc(=O)c(C(=O)NCc3cccnc3)cc2c1 | -24 | -11 | 83* | 1 | -21 | 35 | 40*
Cc1ccc(S(=O)(=O)N2CCC(C(=O)OCCOc3cccc(C)c3)CC2)cc1 | -7 | . | 14 | -4 | -14 | . | .
c1ccc(-c2nc3nc4ccccc4nc3n2Cc2ccco2)cc1 | -13 | -15 | 107* | -6 | -20 | 33 | 18*
O[C@@H]1CN(Cc2cccs2)[C@@H](c2ccc(Cl)cc2)C[C@H]1n1cc(C2CC2)nn1 | . | . | . | -5 | . | . | .
Cc1cccc(N2CCN(C(=O)c3ccccc3NC(=O)C3=CSCCO3)CC2C)c1 (centres undefined) | -23 | -3 | 3 | -3 | -23 | . | .
Cc1ccc(S(=O)(=O)NC(=O)C2(C)CCN2C(=O)c2ccc(C(F)(F)F)nc2C)cc1 (centres undefined) | . | . | . | -6 | . | . | .
O=C(c1ccccc1NS(=O)(=O)c1cccc([N+](=O)[O-])c1)N1CCCC1 | 0 | -15 | 78* | 0 | -11 | 20 | 7
c1ccc2c(c1)oc1c(NCc3ccc4c(c3)OCO4)ncnc12 | 29 | 2 | 88* | . | 19 | 82* | 4
Cc1cc(C)cc(-n2ncc3c2CCCC3NC(=O)C2(C(N)=O)CC2)c1 (centres undefined) | 2 | 0 | 12 | -5 | 5 | . | .
O=C(CSc1cccc[n+]1[O-])Nc1c(Br)cc([N+](=O)[O-])cc1Br | -3 | -2 | 118* | 0 | -15 | 40 | 54*
